# Test results from ChEMBL document CHEMBL3774372, “Design, physico-chemical properties and biological evaluation of some new N-[(phenoxy)alkyl]- and N-{2-[2-(phenoxy)ethoxy]ethyl}aminoalkanols as anticonvulsant agents” (Bioorg Med Chem, 2016).
# Calls of active or inactive are those of the source.
# Experiments:
# Mus musculus [1] = assay: Anticonvulsant activity in mouse assessed as protection against subcutaneous pentylenetetrazol-induced seizures at 100 mg/kg, ip measured after 0.5 hrs; format: functional, organism-based
# Summary of the method: (§1)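 Mice dosed ip as 0.5% methylcellulose suspension; pentylenetetrazole 85 mg/kg in 0.9% NaCl injected subcutaneously into posterior midline, animals watched at least 30 min. Protection = no threshold seizure (single clonic spasm episode lasting ≥5 s); scored protected/tested.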
# Mus musculus [2] = assay: Anticonvulsant activity in mouse assessed as protection against maximal electric shock-induced seizures at 30 mg/kg, ip measured after 4 hrs; format: functional, organism-based
# Summary of the method: (§2)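 Mice dosed ip with suspension in 0.5% methylcellulose; maximal electroshock applied at the listed time after dosing. Protection = abolition of hindlimb tonic extension component of seizure; reported as animals protected/animals tested.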
# Mus musculus [3] = assay: Neurotoxicity in mouse at 300 mg/kg, ip after 0.5 hrs by rotarod test; format: toxicity, organism-based; details: in vivo
# Summary of the method: (§3)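 Mice were dosed ip with compound suspended in 0.5% methylcellulose. Rotarod: a 1 in. knurled rod turning at 6 rpm. Neurotoxicity was scored as failure to stay on the rod for at least 1 min in each of three trials. Results are given as the number of animals affected out of the number tested.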
# Mus musculus [4] = assay: Anticonvulsant activity in mouse assessed as protection against subcutaneous pentylenetetrazol-induced seizures at 100 mg/kg, ip measured after 4 hrs; format: functional, organism-based; summary of the method: as §1
# Mus musculus [5] = assay: Neurotoxicity in mouse at 30 mg/kg, ip after 0.5 hrs by rotarod test; format: toxicity, organism-based; details: in vivo; summary of the method: as §3
# Mus musculus [6] = assay: Anticonvulsant activity in mouse assessed as protection against maximal electric shock-induced seizures at 100 mg/kg, ip measured after 0.5 hrs; format: functional, organism-based; summary of the method: as §2
# Mus musculus [7] = assay: Neurotoxicity in mouse at 30 mg/kg, ip after 4 hrs by rotarod test; format: toxicity, organism-based; details: in vivo; summary of the method: as §3
# Mus musculus [8] = assay: Anticonvulsant activity in mouse assessed as protection against maximal electric shock-induced seizures at 30 mg/kg, ip measured after 0.5 hrs; format: functional, organism-based; summary of the method: as §2
# Mus musculus [9] = assay: Anticonvulsant activity in mouse assessed as protection against subcutaneous pentylenetetrazol-induced seizures at 30 mg/kg, ip measured after 0.5 hrs; format: functional, organism-based; summary of the method: as §1
# Mus musculus [10] = assay: Neurotoxicity in mouse at 100 mg/kg, ip after 4 hrs by rotarod test; format: toxicity, organism-based; details: in vivo; summary of the method: as §3
# Mus musculus [11] = assay: Anticonvulsant activity in mouse assessed as protection against maximal electric shock-induced seizures at 100 mg/kg, ip measured after 4 hrs; format: functional, organism-based; summary of the method: as §2
# Mus musculus [12] = assay: Anticonvulsant activity in mouse assessed as protection against subcutaneous pentylenetetrazol-induced seizures at 30 mg/kg, ip measured after 4 hrs; format: functional, organism-based; summary of the method: as §1
# Vibrio harveyi [13] = assay: Mutagenicity in Vibrio harveyi BB7X assessed as number of colonies after 48 hrs (reference value: 15 to 16 no_unit); format: ADME, organism-based; details: in vivo
# Summary of the method: (§4)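 Vibrio harveyi mutagenicity test: test compound was added to exponentially growing cultures (A600 = 0.1, 30 °C) and grown to OD600 0.3–0.4. Then 5 × 10^6 cells were plated on BOSS agar with neomycin (final 100 µg/mL) and incubated 48 h at 30 °C. Neomycin-resistant colonies were counted. Triplicate; controls were water, DMSO and NQNO 40 ng/mL.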
# Vibrio harveyi [14] = assay: Antimutagenic activity against Vibrio harveyi BB7M assessed as inhibition of NQNO-induced mutagenicity after 48 hrs; format: functional
# Summary of the method: (§5)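 V. harveyi cultures grown exponentially to A600 0.1 at 30 °C, exposed to test compound for 15 min, then to NQNO, and grown on to A600 0.3–0.4. 5 × 10⁶ cells plated on BOSS agar with neomycin (100, final). Neomycin-resistant colonies counted after 48 h at 30 °C. Result given as % inhibition of NQNO mutagenicity; three independent repeats.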
# Vibrio harveyi [15] = assay: Antimutagenic activity against Vibrio harveyi BB7 assessed as inhibition of NQNO-induced mutagenicity after 48 hrs; format: functional; summary of the method: as §5
# Vibrio harveyi [16] = assay: Antimutagenic activity against Vibrio harveyi BB7X assessed as inhibition of NQNO-induced mutagenicity after 48 hrs; format: functional; summary of the method: as §5
# Vibrio harveyi [17] = assay: Mutagenicity in Vibrio harveyi BB7M assessed as number of colonies after 48 hrs (reference value: 13 to 14 no_unit); format: ADME, organism-based; details: in vivo; summary of the method: as §4
# Vibrio harveyi [18] = assay: Antimutagenic activity against Vibrio harveyi BB7XM assessed as inhibition of NQNO-induced mutagenicity after 48 hrs; format: functional; summary of the method: as §5
# Vibrio harveyi [19] = assay: Mutagenicity in Vibrio harveyi BB7XM assessed as number of colonies after 48 hrs (reference value: 14 no_unit); format: ADME, organism-based; details: in vivo; summary of the method: as §4
# Vibrio harveyi [20] = assay: Mutagenicity in Vibrio harveyi BB7 assessed as number of colonies after 48 hrs (reference value: 13 to 14 no_unit); format: ADME, organism-based; details: in vivo; summary of the method: as §4
# Rattus norvegicus [21] = assay: Neurotoxicity in rat at 30 mg/kg, po after 0.5 hrs by rotarod test; format: toxicity, organism-based; details: in vivo
# Rattus norvegicus [22] = assay: Anticonvulsant activity in rat assessed as protection against maximal electric shock-induced seizures at 30 mg/kg, po measured after 1 hr; format: functional, organism-based
# Summary of the method: (§6)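 Rats dosed ip or orally as 0.5% methylcellulose suspension; maximal electroshock at listed time. Protection = abolition of hindlimb tonic extension; 4 rats per group, scored protected/tested.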
# Rattus norvegicus [23] = assay: Neurotoxicity in rat at 30 mg/kg, po after 2 hrs by rotarod test; format: toxicity, organism-based; details: in vivo
# Mus musculus [24] = assay: Anticonvulsant activity in mouse assessed as protection against maximal electric shock-induced seizures at 3 mg/kg, ip measured after 0.5 hrs; format: functional, organism-based; summary of the method: as §2
# Rattus norvegicus [25] = assay: Neurotoxicity in rat at 30 mg/kg, po after […] by rotarod test; format: toxicity, organism-based; details: in vivo
# Rattus norvegicus [26] = assay: Anticonvulsant activity in rat assessed as protection against maximal electric shock-induced seizures at 30 mg/kg, po measured after 2 hrs; format: functional, organism-based; summary of the method: as §6
# Rattus norvegicus [27] = assay: Anticonvulsant activity in rat assessed as protection against maximal electric shock-induced seizures at 30 mg/kg, po measured after 0.5 hrs; format: functional, organism-based; summary of the method: as §6
# Mus musculus [28] = assay: Neurotoxicity in mouse at 100 mg/kg, ip after 0.5 hrs by rotarod test; format: toxicity, organism-based; details: in vivo; summary of the method: as §3
# Rattus norvegicus [29] = assay: Neurotoxicity in rat at 30 mg/kg, po after 4 hrs by rotarod test; format: toxicity, organism-based; details: in vivo
# Rattus norvegicus [30] = assay: Neurotoxicity in rat at 30 mg/kg, po after 1 hr by rotarod test; format: toxicity, organism-based; details: in vivo
# Rattus norvegicus [31] = assay: Anticonvulsant activity in rat assessed as protection against maximal electric shock-induced seizures at 30 mg/kg, po measured after […]; format: functional, organism-based
SMILES,Activity (Mus musculus [1]),Activity (Mus musculus [2]),Activity (Mus musculus [3]),Activity (Mus musculus [4]),Activity (Mus musculus [5]),Activity (Mus musculus [6]),Activity (Mus musculus [7]),Activity (Mus musculus [8]),Activity (Mus musculus [9]),Activity (Mus musculus [10]),Activity (Mus musculus [11]),Activity (Mus musculus [12]),Activity (Vibrio harveyi [13]),Activity (Vibrio harveyi [17]),Activity (Vibrio harveyi [19]),Activity (Vibrio harveyi [20]),Activity (Mus musculus [28]),other results
Cc1cccc(OCCNC(C)CO)c1C (stereo not drawn),inactive,inactive,Toxic,inactive,Non-toxic,Active,Non-toxic,inactive,inactive,Non-toxic,inactive,inactive,,,,,,
Cc1cccc(C)c1OCCOCCN1CCC(O)CC1,,inactive,Toxic,inactive,Non-toxic,,Non-toxic,inactive,inactive,Non-toxic,inactive,inactive,16,18,26,22,,inhibition (INH) (Vibrio harveyi [14]): 34%; inhibition (INH) (Vibrio harveyi [15]): 84%; inhibition (INH) (Vibrio harveyi [16]): 12%; inhibition (INH) (Vibrio harveyi [18]): 26%
Cc1cc(C)c(OCCN[C@@H]2CCCC[C@H]2O)c(C)c1 (racemic),,inactive,Toxic,inactive,Non-toxic,,Non-toxic,Active,inactive,Non-toxic,inactive,inactive,,,,,Toxic,Activity (Rattus norvegicus [21]): Non-toxic; Activity (Rattus norvegicus [22]): inactive; Activity (Rattus norvegicus [23]): Non-toxic; Activity (Mus musculus [24]): inactive; Activity (Rattus norvegicus [25]): Non-toxic; Activity (Rattus norvegicus [26]): inactive; Activity (Rattus norvegicus [27]): inactive; Activity (Rattus norvegicus [29]): Non-toxic; Activity (Rattus norvegicus [30]): Non-toxic
Cc1cc(C)c(OCCN[C@H]2CC[C@H](O)CC2)c(C)c1,inactive,inactive,Toxic,,Non-toxic,Active,Non-toxic,inactive,inactive,Non-toxic,inactive,inactive,,,,,,Activity (Rattus norvegicus [21]): Non-toxic; Activity (Rattus norvegicus [22]): inactive; Activity (Rattus norvegicus [31]): inactive; Activity (Rattus norvegicus [23]): Non-toxic; Activity (Rattus norvegicus [25]): Non-toxic; Activity (Rattus norvegicus [26]): inactive; Activity (Rattus norvegicus [27]): inactive; Activity (Rattus norvegicus [29]): Non-toxic; Activity (Rattus norvegicus [30]): Non-toxic
Cc1cccc(OCCOCCN[C@H]2CC[C@H](O)CC2)c1C,,,,,,,,,,,,,27,25,20,22,,
CCC(CO)NCCCOc1cccc(C)c1C (stereo not drawn),inactive,inactive,Toxic,inactive,Non-toxic,Active,Non-toxic,inactive,inactive,Non-toxic,inactive,inactive,,,,,Toxic,
Cc1cccc(OCCCNC(C)CO)c1C (stereo not drawn),inactive,inactive,Toxic,inactive,Non-toxic,Active,Non-toxic,inactive,inactive,Non-toxic,inactive,inactive,,,,,Toxic,
Cc1ccc(OCCN[C@H](C)CO)c(C)c1,,,,,,,,,,,,,17,26,23,22,,
Cc1cccc(OCCNC(C)(C)CO)c1C,inactive,inactive,Toxic,inactive,Non-toxic,Active,Non-toxic,inactive,inactive,Non-toxic,inactive,inactive,,,,,,
CCC(CO)NCCOc1cccc(C)c1C (stereo not drawn),inactive,inactive,,inactive,Non-toxic,Active,Non-toxic,inactive,inactive,Non-toxic,inactive,inactive,,,,,Toxic,
